pIC50: −log10 of the molar value. Calls of active or inactive are those of the source. The calls are words filed in the database; no cut-off is given here.
Columns and labels:
Trypanosoma cruzi [1] = assay: Antitrypanosomal activity against Trypanosoma cruzi MHOM/Pe/2011/Arequipa;DTU 5 bloodstream trypomastigote infected in BALB/c mouse assessed as parasitemia reactivation in chronic phase at 20 mg/kg/day, po administered for 5 consecutive days starting from day 70 post infection followed by cyclophosphamide induced immunosuppression on day 80 post infection by Neubauer chamber relative to control; type: functional
Outline: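 Female BALB/c mice (three per group) were infected i.p. with 5 × 10^5 Arequipa bloodstream trypomastigotes and treated orally at 20 mg/kg/day for 5 days (vehicle 5% DMSO/0.5% HPMC). Once parasitemia was undetectable (day 80 pi), cyclophosphamide 200 mg/kg was given i.p. Bloodstream parasites were then counted to give % reactivation versus untreated controls.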

Trypanosoma cruzi [2] = assay: (§1) Antitrypanosomal activity against Trypanosoma cruzi MHOM/Pe/2011/Arequipa;DTU 5 bloodstream trypomastigotes infected in BALB/c mouse assessed as reduction in serum Ig-G level in acute phase at 20 mg/kg/day, po administered for 5 consecutive days starting from day 8 post infection and measured at day 14 post infection by ELISA; type: functional, organism-based
Outline: (§2)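 Sera came from infected BALB/c mice (three per group) dosed orally at 20 mg/kg/day for 5 days. Sampling points: 2 days after treatment, the day before immunosuppression (acute only) and necropsy day. Anti-T. cruzi IgG was measured by indirect ELISA using parasite Fe-SOD as antigen, read as OD at 492 nm.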

Trypanosoma cruzi [3] = assay: as §1, with “chronic” for “acute”, “70” for “8”, “infection” for “infection and”, “76” for “14”; type: functional, organism-based; outline: as §2
Trypanosoma cruzi [4] = assay: Antitrypanosomal activity against Trypanosoma cruzi MHOM/Pe/2011/Arequipa;DTU 5 amastigote forms measured after 72 hrs by Giemsa staining based assay; type: functional, organism-based; settings: MHOM/Pe/2011/Arequipa;DTU 5, 72 h
Outline: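 Vero cells (1 × 10^4/well, on coverslips) left to adhere 24 h at 37 °C, 5% CO2, then infected with trypomastigotes at MOI 10:1 for 24 h. Free parasites were removed by three PBS washes. Compounds at 3.1, 6.25, 12.5, 25 and 50 µM were incubated 72 h, and amastigotes were counted after Giemsa staining. Triplicates, two separate experiments; IC50 by nonlinear regression.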

Trypanosoma cruzi [5] = assay: Antitrypanosomal activity against bloodstream trypomastigote stage of Trypanosoma cruzi IRHOD/CO/2008/SN3;DTU 1 isolated from parasite infected BALB/c Albino mouse cardiac cells after 24 hrs by Neubauer chamber based cell counting method; type: functional, organism-based; settings: IRHOD/CO/2008/SN3;DTU 1, 24 h
Outline: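 Bloodstream trypomastigotes were taken by cardiac puncture from infected BALB/c mice and diluted in RPMI + 10% heat-inactivated FBS. At 2 × 10^6/mL they were exposed to 3.1–50.0 µM (lower where needed) for 24 h at 37 °C, 5% CO2, and counted in a Neubauer chamber. Triplicates, at least three experiments; IC50 by nonlinear regression.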

[6] = Selectivity index, ratio of IC50 for African green monkey Vero cells to IC50 for Trypanosoma cruzi MHOM/Pe/2011/Arequipa; DTU 5 amastigote forms; type: toxicity; settings: read-out: Selectivity Index
Outline: (§3)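 Vero cells (1 × 10^4/well) were infected with trypomastigotes at MOI 10:1 for 24 h and washed with PBS. They were then exposed to 3.1–50 µM for 72 h at 37 °C in 5% CO2, and amastigotes were counted after Giemsa staining. Triplicates in two determinations; nonlinear regression.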

[7] = Selectivity index, ratio of IC50 for African green monkey Vero cells to IC50 for Trypanosoma cruzi MHOM/Pe/2011/Arequipa; DTU 5 trypomastigote forms; type: toxicity; settings: read-out: Selectivity Index
Outline: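 Bloodstream trypomastigotes were taken from BALB/c mice by cardiac puncture and diluted in RPMI with 10% FBS at 2 × 10^6/mL. They were incubated with 3.1–50.0 µM for 24 h at 37 °C in 5% CO2 and counted in a Neubauer chamber. Triplicate, at least three experiments; nonlinear regression.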

[8] = Selectivity index, ratio of IC50 for African green monkey Vero cells to IC50 for Trypanosoma cruzi IRHOD/CO/2008/SN3;DTU 1 amastigote forms; type: toxicity; settings: read-out: Selectivity Index; outline: as §3
Trypanosoma cruzi [9] = assay: (§4) Antitrypanosomal activity against Trypanosoma cruzi MHOM/Pe/2011/Arequipa;DTU 5 bloodstream trypomastigote infected in BALB/c mouse assessed as parasite-free bone marrow in acute phase at 20 mg/kg/day, po administered for 5 consecutive days starting from day 8 post infection followed by cyclophosphamide induced immunosuppression on day 80 post infection measured after day 100 post infection by PCR method relative to control; type: functional
Outline: (§5)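 Female BALB/c mice (10–12 weeks, three per group) were infected i.p. with 5 × 10^5 Arequipa bloodstream trypomastigotes. Dosing was oral, 20 mg/kg/day for 5 days, as a suspension in 5% DMSO/0.5% HPMC. Cyclophosphamide 200 mg/kg i.p. was given at day 80 pi. At necropsy (day 100) tissues were tested by PCR on the splice leader region (primers TC/TC1, 300 bp). Scored as x/3 mice positive.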

Trypanosoma cruzi [10] = assay: as §4, with “oesophagus” for “bone marrow”; type: functional; outline: as §5
Trypanosoma cruzi [11] = assay: as §4, with “heart” for “bone marrow”; type: functional; outline: as §5
[12] = Toxicity in BALB/c mouse infected with Trypanosoma cruzi MHOM/Pe/2011/Arequipa;DTU 5 bloodstream trypomastigote assessed as decrease in serum creatine kinase muscle to brain ratio level in chronic phase at 20 mg/kg/day, po administered for 5 consecutive days starting from day 70 post infection and measured at day 76 post infection relative to control; type: organism-based; parameters: scale not given: the % may be the effect or the level left; settings: in vivo
Outline: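 Female BALB/c mice (10–12 weeks, 14–20 g; groups of three) were infected i.p. with 5 × 10^5 Arequipa bloodstream trypomastigotes. Dosing was oral at 20 mg/kg/day for 5 days, from day 8 pi (acute) or day 70 pi (chronic), as a 2 mg/ml suspension in 5% DMSO/0.5% HPMC; controls received vehicle. Cyclophosphamide 200 mg/kg i.p. was given at day 80 pi. Serum was collected 2 days post-treatment and at necropsy by cardiac puncture and compared with infected untreated controls.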

Trypanosoma cruzi [13] = assay: Antitrypanosomal activity against Trypanosoma cruzi MHOM/Pe/2011/Arequipa;DTU 5 epimastigote assessed as depolarization of mitochondrial membrane at IC50 measured after 72 hrs by rhodamine 123 and acridine orange staining based flow cytometry relative to control; type: functional
Outline: (§6)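 They were stained with rhodamine 123 or acridine orange and analysed by flow cytometry. Index of variation = (TM−CM)/CM, from median fluorescence of treated (TM) and untreated (CM) parasites.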

Trypanosoma cruzi [14] = assay: Antitrypanosomal activity against Trypanosoma cruzi MHOM/Pe/2011/Arequipa;DTU 5 epimastigote assessed as inhibition of DNA and RNA levels at IC50 measured after 72 hrs by acridine orange staining based flow cytometry relative to control; type: functional; parameters: scale not given: the % may be the effect or the level left; outline: as §6
Trypanosoma cruzi [15] = assay: Antitrypanosomal activity against Trypanosoma cruzi MHOM/Pe/2011/Arequipa;DTU 5 epimastigote assessed as effect on acetate excretion at IC50 after 72 hrs by H NMR method relative to control; type: functional, organism-based
Outline: (§7)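 Cells were spun at 800 × g for 10 min and culture supernatants analysed by 1H NMR. Catabolite peaks were expressed as % variation versus untreated parasites.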

Trypanosoma cruzi [16] = assay: Antitrypanosomal activity against Trypanosoma cruzi MHOM/Pe/2011/Arequipa;DTU 5 epimastigote assessed as effect on L-alanine excretion at IC50 after 72 hrs by H NMR method relative to control; type: functional, organism-based; outline: as §7
Trypanosoma cruzi [17] = assay: Antitrypanosomal activity against Trypanosoma cruzi MHOM/Pe/2011/Arequipa;DTU 5 epimastigote assessed as effect on ethanol excretion at IC50 after 72 hrs by H NMR method relative to control; type: functional, organism-based; outline: as §7

SMILES | Activity (Trypanosoma cruzi [1]) | Activity (Trypanosoma cruzi [2]) | Activity (Trypanosoma cruzi [3]) | pIC50 (Trypanosoma cruzi [4]) | pIC50 (Trypanosoma cruzi [5]) | selectivity ratio [6] | selectivity ratio [7] | selectivity ratio [8] | Activity (Trypanosoma cruzi [9]) | Activity (Trypanosoma cruzi [10]) | Activity (Trypanosoma cruzi [11]) | Activity [12] | Activity (Trypanosoma cruzi [13]) | Activity (Trypanosoma cruzi [14]) | Activity (Trypanosoma cruzi [15]) | Activity (Trypanosoma cruzi [16]) | Activity (Trypanosoma cruzi [17])
O=C(Cn1ccnc1[N+](=O)[O-])NCc1ccccc1 [BENZNIDAZOLE] | 40% | Active | Active | 5.52 | 4.48 | > 67.2 | > 32.5 | > 45.6 | 25% | 25% | 25% | <= 30% | 15.2% | -4.7% | Active | Active | Active
O=C(CCN1CCN(c2ccc(Cl)cc2)CC1)c1ccc(O)cc1 | 20% | Active | Active | 5.29 | 5.70 | 20.4 | 141 | 23.2 | 50% | 50% | 50% | <= 30% | 67.6% | -5.1% | Active | Active | Active
O=C(CCN1CCN(c2ccc(C(F)(F)F)cc2)CC1)c1ccc(O)cc1 | 30% | Active | Active | 5.21 | 5.68 | 17.4 | 123 | 16.2 | 13% | 13% | 13% | <= 30% | 54.4% | -4.2% | Active | Active | Active
